Data taken from ChEMBL document CHEMBL2093137, “WHO-TDR NTD Screening”.
In brackets after ≈: the same amount, converted by molar mass.

Columns and labels:
[1] = tested on: Trypanosoma brucei brucei; assay: WHO-TDR: Human African Trypanosomiasis (HAT); type: functional, organism-based; settings: Squib-427
Method in brief: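 Whole-organism screen of a 10,000-compound diverse library from Life Chemicals, filtered for drug-likeness and reactive groups, against bloodstream forms of Trypanosoma brucei Squib 427 strain. The assay followed previously published standard procedures, with reference drugs as positive controls. Antiparasitic potency is reported as IC50.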

Leishmania infantum = assay: WHO-TDR: Leishmaniasis; type: functional, organism-based, Mus musculus; settings: Macrophage
Method in brief: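 Whole-organism screen of a 10,000-compound diverse library from Life Chemicals, filtered for drug-likeness and reactive groups, against intracellular amastigotes of Leishmania infantum MHOM/MA(BE)/67 in murine peritoneal macrophage host cells. The assay followed previously published standard procedures, with a reference drug as positive control. Antiparasitic potency is reported as IC50.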

Plasmodium falciparum K1 = assay: WHO-TDR: Malaria; type: functional, organism-based, Homo sapiens; settings: Erythrocyte
Method in brief: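 Whole-organism screen of a 10,000-compound diverse library from Life Chemicals, filtered for drug-likeness and reactive groups, against intra-erythrocytic Plasmodium falciparum K1 strain in human red blood cells. The assay followed previously published standard procedures, with a reference drug as positive control. Antiplasmodial potency is reported as IC50.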

Trypanosoma cruzi = assay: WHO-TDR: Chagas disease; type: functional, organism-based, Homo sapiens; settings: MRC5
Method in brief: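 Intracellular amastigotes of the Trypanosoma cruzi Tulahuen CL2 beta-galactosidase strain, grown in MRC-5SV2 human lung fibroblast host cells, were tested in a whole-organism screen. The compounds came from a 10,000-member diverse Life Chemicals library that had been filtered for drug-likeness and reactive groups. Previously published standard procedures were followed, with a reference drug as positive control, and potency is reported as IC50.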

Onchocerca lienalis = assay: (§1) WHO-TDR: Onchocerciasis; type: functional; parameters: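 at 12.5 µM on microfilariae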
Method in brief: (§2)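 A diverse library of 10,000 compounds from Life Chemicals, filtered for drug-likeness and reactive groups, was screened against whole microfilariae of Onchocerca ochengi or Onchocerca lienalis. These animal pathogens served as stand-ins for the human parasite. Activity is given as percent inhibition and as IC50.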

Schistosoma mansoni [2] = assay: (§3) WHO-TDR: Schistosomiasis; type: functional; parameters: concentration or dose not given beside the values
Method in brief: (§4)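 A diverse library of 10,000 compounds from Life Chemicals, filtered for drug-likeness and reactive groups, was screened against whole larval and/or adult Schistosoma mansoni worms of the Puerto Rican strain. Previously published standard procedures were followed, with a reference drug as positive control. Activity is given as percent inhibition and as IC50.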

[3] = WHO-TDR: Cytotoxicity; type: toxicity, cell-based; settings: human, MRC5 cells
Schistosoma mansoni [4] = assay: as §3; type: functional, organism-based; method in brief: as §4
Onchocerca ochengi = assay: as §1; type: functional; parameters: concentration or dose not given beside the values; method in brief: as §2;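 also: at 12.5 µM on microfilariae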
Brugia malayi = assay: WHO-TDR: Lymphatic Filariasis; type: functional; parameters: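 tested at 10 µM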
Method in brief: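 A diverse library of 10,000 compounds from Life Chemicals was screened against Brugia malayi microfilariae in a whole-organism assay. The library had been filtered for drug-likeness and reactive groups. Activity is given as percent inhibition and as IC50.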

Question: Which IC50 [1] does the source give for CCSc1nnc(NC(=O)CSc2nncc(=O)[nH]2)s1 here?
Answer: 3.13 µg/mL (≈ 9.49 µM)

Question: And the IC50 (Leishmania infantum)?
Answer: 3.21 µg/mL (≈ 9.71 µM)

Question: And the IC50 (Plasmodium falciparum K1)?
Answer: > 9.91 µg/mL

Question: What about the IC50 (Trypanosoma cruzi) of the same compound?
Answer: 3.09 µg/mL (≈ 9.35 µM)

Question: And the “% Inhibition” value (Onchocerca lienalis)?
Answer: 0%

Question: And the “% Inhibition” value (Schistosoma mansoni [2])?
Answer: 100%

Question: What about the IC50 [3] of the same compound?
Answer: 1.95 µg/mL (≈ 5.92 µM)

Question: And the IC50 (Schistosoma mansoni [4])?
Answer: 5.2 µM

Question: What does the source list for CN(C)CCCN(C(=O)c1cc(-c2cccs2)nc2ccccc12)c1nc2c(F)cccc2s1?
Answer: IC50 [1]: 0.383 µg/mL (≈ 0.781 µM); IC50 (Leishmania infantum): 5.12 µg/mL (≈ 10.4 µM); IC50 (Plasmodium falciparum K1): 1.2 µg/mL (≈ 2.44 µM); IC50 (Trypanosoma cruzi): 4.32 µg/mL (≈ 8.81 µM); % Inhibition (Onchocerca lienalis): 0%; % Inhibition (Schistosoma mansoni [2]): 100%; IC50 [3]: 4.21 µg/mL (≈ 8.58 µM); IC50 (Schistosoma mansoni [4]): 4.3 µM

Question: Which IC50 [1] does the source give for C=CCN(CC=C)S(=O)(=O)c1ccc(C(=O)Nc2nc3ccc(C(C)C)cc3s2)cc1 here?
Answer: > 11 µg/mL

Question: And the IC50 (Leishmania infantum)?
Answer: > 11 µg/mL

Question: What about the IC50 (Plasmodium falciparum K1) of the same compound?
Answer: > 11 µg/mL

Question: What about the IC50 (Trypanosoma cruzi) of the same compound?
Answer: 4.48 µg/mL (≈ 9.84 µM)

Question: What about the “% Inhibition” value (Onchocerca lienalis) of the same compound?
Answer: 0%

Question: What about the “% Inhibition” value (Schistosoma mansoni [2]) of the same compound?
Answer: 100%

Question: And the IC50 [3]?
Answer: > 11 µg/mL

Question: And the IC50 (Schistosoma mansoni [4])?
Answer: 5.7 µM

Question: Which IC50 [1] does the source give for Cc1nc(-c2ccccc2)sc1C(=O)Nc1cccc(-c2cn3c(n2)SCC3)c1 here?
Answer: > 12.6 µg/mL

Question: What about the IC50 (Leishmania infantum) of the same compound?
Answer: 4.07 µg/mL (≈ 9.71 µM)

Question: And the IC50 (Plasmodium falciparum K1)?
Answer: 10.4 µg/mL (≈ 24.8 µM)

Question: And the IC50 (Trypanosoma cruzi)?
Answer: 10.5 µg/mL (≈ 25 µM)

Question: What about the “% Inhibition” value (Onchocerca lienalis) of the same compound?
Answer: 0%

Question: And the “% Inhibition” value (Schistosoma mansoni [2])?
Answer: 100%

Question: And the IC50 [3]?
Answer: 8.81 µg/mL (≈ 21.1 µM)

Question: What about the IC50 (Schistosoma mansoni [4]) of the same compound?
Answer: 2.7 µM

Question: Which IC50 [1] does the source give for CCOC(=O)c1c(NC(=O)C(C)Sc2nnc(NC(C)=O)s2)sc2c1CCCC2 (stereo not given) here?
Answer: > 13.6 µg/mL

Question: What about the IC50 (Leishmania infantum) of the same compound?
Answer: > 13.6 µg/mL

Question: What about the IC50 (Plasmodium falciparum K1) of the same compound?
Answer: > 13.6 µg/mL

Question: And the IC50 (Trypanosoma cruzi)?
Answer: > 13.6 µg/mL

Question: And the “% Inhibition” value (Onchocerca lienalis)?
Answer: 0%

Question: And the “% Inhibition” value (Schistosoma mansoni [2])?
Answer: 100%

Question: And the IC50 [3]?
Answer: > 13.6 µg/mL

Question: And the IC50 (Schistosoma mansoni [4])?
Answer: 9.8 µM

Question: Which results are given for CCOc1ccc(NC(=O)CSc2nncc(O)n2)cc1?
Answer: IC50 [1]: 2.53 µg/mL (≈ 8.27 µM); IC50 (Leishmania infantum): > 9.19 µg/mL; IC50 (Plasmodium falciparum K1): 0.566 µg/mL (≈ 1.85 µM); IC50 (Trypanosoma cruzi): 3.3 µg/mL (≈ 10.8 µM); % Inhibition (Onchocerca lienalis): 0%; % Inhibition (Schistosoma mansoni [2]): 100%; IC50 [3]: 3.01 µg/mL (≈ 9.83 µM); IC50 (Schistosoma mansoni [4]): 5.8 µM

Question: Which results are given for O=C(Cc1csc(NC(=O)C2CCC(=O)N2)n1)NCc1ccccn1 (stereo not given)?
Answer: IC50 [1]: > 10.8 µg/mL; IC50 (Leishmania infantum): > 10.8 µg/mL; IC50 (Plasmodium falciparum K1): > 10.8 µg/mL; IC50 (Trypanosoma cruzi): > 10.8 µg/mL; % Inhibition (Onchocerca ochengi): 0%; % Inhibition (Schistosoma mansoni [2]): 100%; IC50 [3]: > 10.8 µg/mL; % Inhibition (Brugia malayi): 20%; IC50 (Schistosoma mansoni [4]): 2.48 µg/mL

Question: Which IC50 [1] does the source give for CCN(CC)c1cc(C)nc(Nc2ccc(NC(=O)c3cccs3)cc2)n1 here?
Answer: 0.472 µg/mL (≈ 1.24 µM)

Question: And the IC50 (Leishmania infantum)?
Answer: 3.7 µg/mL (≈ 9.71 µM)

Question: And the IC50 (Plasmodium falciparum K1)?
Answer: 0.378 µg/mL (≈ 0.99 µM)

Question: What about the IC50 (Trypanosoma cruzi) of the same compound?
Answer: 0.295 µg/mL (≈ 0.773 µM)

Question: What about the “% Inhibition” value (Onchocerca lienalis) of the same compound?
Answer: -1%

Question: What about the “% Inhibition” value (Schistosoma mansoni [2]) of the same compound?
Answer: 100%

Question: And the IC50 [3]?
Answer: 2.96 µg/mL (≈ 7.76 µM)

Question: And the IC50 (Schistosoma mansoni [4])?
Answer: 4.7 µM

Question: For Cn1ncc2c(N3CCOCC3)nc(NCCc3c[nH]c4ccccc34)nc21 [TDR79432], which IC50 [1] is on record?
Answer: > 11.3 µg/mL

Question: And the IC50 (Leishmania infantum)?
Answer: > 11.3 µg/mL

Question: And the IC50 (Plasmodium falciparum K1)?
Answer: 5.13 µg/mL (≈ 13.6 µM)

Question: What about the IC50 (Trypanosoma cruzi) of the same compound?
Answer: 2.69 µg/mL (≈ 7.11 µM)

Question: What about the “% Inhibition” value (Onchocerca lienalis) of the same compound?
Answer: 0%

Question: And the “% Inhibition” value (Schistosoma mansoni [2])?
Answer: 100%

Question: And the IC50 [3]?
Answer: 3.75 µg/mL (≈ 9.93 µM)

Question: What about the IC50 (Schistosoma mansoni [4]) of the same compound?
Answer: 3.8 µM

Question: What does the source list for CN(C)CCCN(C(=O)/C=C/c1ccccc1Cl)c1nc2cc3c(cc2s1)OCO3?
Answer: IC50 [1]: 0.428 µg/mL (≈ 0.964 µM); IC50 (Leishmania infantum): 0.467 µg/mL (≈ 1.05 µM); IC50 (Plasmodium falciparum K1): 1.44 µg/mL (≈ 3.25 µM); IC50 (Trypanosoma cruzi): 0.408 µg/mL (≈ 0.919 µM); % Inhibition (Onchocerca lienalis): 0%; % Inhibition (Schistosoma mansoni [2]): 100%; IC50 [3]: 0.462 µg/mL (≈ 1.04 µM); IC50 (Schistosoma mansoni [4]): 4.3 µM

Question: What does the source list for CCN(CC)c1cc(C)nc(Nc2ccc(NC(=O)c3c(F)cccc3F)cc2)n1?
Answer: IC50 [1]: 3.63 µg/mL (≈ 8.81 µM); IC50 (Leishmania infantum): 3.9 µg/mL (≈ 9.49 µM); IC50 (Plasmodium falciparum K1): 0.77 µg/mL (≈ 1.87 µM); IC50 (Trypanosoma cruzi): 0.26 µg/mL (≈ 0.632 µM); % Inhibition (Onchocerca lienalis): -1%; % Inhibition (Schistosoma mansoni [2]): 100%; IC50 [3]: 2.86 µg/mL (≈ 6.95 µM); IC50 (Schistosoma mansoni [4]): 7.4 µM

Question: What does the source list for CCc1ccc(NC(=O)c2oc3ccccc3c2NC(=O)Cc2cccs2)cc1?
Answer: IC50 [1]: > 12.1 µg/mL; IC50 (Leishmania infantum): > 12.1 µg/mL; IC50 (Plasmodium falciparum K1): > 12.1 µg/mL; IC50 (Trypanosoma cruzi): > 12.1 µg/mL; % Inhibition (Onchocerca lienalis): 0%; % Inhibition (Schistosoma mansoni [2]): 100%; IC50 [3]: > 12.1 µg/mL; IC50 (Schistosoma mansoni [4]): 6.5 µM

Question: Which results are given for O=S(=O)(c1ccccc1Cl)N1CCN(c2ccc(-c3ccco3)nn2)CC1?
Answer: IC50 [1]: > 12.1 µg/mL; IC50 (Leishmania infantum): > 12.1 µg/mL; IC50 (Plasmodium falciparum K1): > 12.1 µg/mL; IC50 (Trypanosoma cruzi): > 12.1 µg/mL; % Inhibition (Onchocerca ochengi): 0%; % Inhibition (Schistosoma mansoni [2]): 100%; IC50 [3]: > 12.1 µg/mL; % Inhibition (Brugia malayi): 0%; IC50 (Schistosoma mansoni [4]): 2.79 µg/mL

Question: Which IC50 [1] does the source give for CCOC(=O)c1oc2ccccc2c1NC(=O)c1cc(C)no1 here?
Answer: > 9.43 µg/mL

Question: And the IC50 (Leishmania infantum)?
Answer: > 9.43 µg/mL

Question: And the IC50 (Plasmodium falciparum K1)?
Answer: > 9.43 µg/mL

Question: What about the IC50 (Trypanosoma cruzi) of the same compound?
Answer: > 9.43 µg/mL

Question: And the “% Inhibition” value (Onchocerca ochengi)?
Answer: 0%

Question: And the “% Inhibition” value (Schistosoma mansoni [2])?
Answer: 100%

Question: And the IC50 [3]?
Answer: > 9.43 µg/mL

Question: What about the “% Inhibition” value (Brugia malayi) of the same compound?
Answer: 20%

Question: And the IC50 (Schistosoma mansoni [4])?
Answer: 2.21 µg/mL
